We go through 95 molecules from ChEMBL document CHEMBL4513216, “Probing the Open Global Health Chemical Diversity Library for Multistage-Active Starting Points for Next-Generation Antimalarials” (ACS Infect Dis, 2020).

The nature of this data set: Toxicity liver stage against HepG2, at 10uM. Set-up: test concentration 10 uM, cell line HepG2-A16-CD81EGFP. It counts as cell-based. Conditions: human, HepG2-A16-CD81EGFP cells; read-out: INHIBITION
A digest of the protocol:
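Uninfected HepG2-A16-CD81EGFP cells, 3 × 10^3 per well, 1536-well, plated on prespotted compound at 10 μM final, parasite-free screening media added to match infected plates; puromycin 10 μM positive, DMSO 0.5% negative; run in parallel with 48 h PbLuc assay at 37 °C, 5% CO2; viability by CellTiter-Glo luminescence, normalized to controls.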

`CN(CCO)Cc1nnc(C2CCN(C(=O)CN3CCCC3)CC2)n1C`: the cytotoxicity at 10 µM stood at 2.1%.
Then `CC(CCc1cccc(F)c1)NC(=O)NCc1ncnn1C` (stereo not given), with 12.2%.
Regarding `Nc1nc(CN2CCCC2Cn2cncn2)nc2ccccc12` (stereo not given), the cytotoxicity at 10 µM was -11.7%.
In the case of `Cc1nc(-c2ccncc2)nc(N(C)CCc2ccncc2)c1C` it was 11.6%; in that of `O=C1CC(CNc2cncc(Br)c2)c2ccccc2N1` (stereo not given), -5.19%; in that of `CCC(C)(C)n1nnnc1C(c1cccs1)N1CCCCC1` (stereo not given), 2.09%.
As to `O=C(COCC1CCCCO1)N1CCN(Cc2ccccc2F)C(=O)C1` (stereo not given), the cytotoxicity at 10 µM was determined as 3.15%.
For `Cc1cccc(CN2C[C@@H]3CN(C(=O)c4cnccn4)C[C@@H]3C2=O)c1`, the cytotoxicity at 10 µM turned out to be 2.43%.
`Cc1ccc(CN2CC[C@H]3O[C@@H](C(=O)N4CCCO4)CC[C@H]32)s1`: the cytotoxicity at 10 µM is -3.29%.
With `Cc1csc2ncc(-c3ccnc(N4CCC[C@H](C(N)=O)C4)n3)c(=O)n12`, the cytotoxicity at 10 µM is -13.3%.
In the case of `CC(C)NC(=O)C1CN(C(=O)COc2ccccc2)CC12CCOCC2` (stereo not given) it was -78.3%; in that of `C=Cc1cccc(CN2C[C@@H]3CC[C@H]2CN(Cc2c(C)noc2C)C3)c1`, -6.58%.
As for `CCc1ncnc(N(C)CC2CCCCO2)c1F` (stereo not given), the cytotoxicity at 10 µM was determined as 3.17%.
With `Cc1nc(C)n(C2CCCN(C(=O)c3csc(CC(C)C)n3)C2)n1` (stereo not given), the cytotoxicity at 10 µM was -17.3%.
Consider `O=C(c1ccc(Br)o1)N1CCCC(n2cncn2)C1` (stereo not given), for which the cytotoxicity at 10 µM is -3.22%.
`CN(C)CC1(O)CCN(C(=O)Cc2ccc3c(c2)CCCC3)C1` (stereo not given): the cytotoxicity at 10 µM was -7.75%.
Take `CC1=C[C@@H](CN2CCC(CO)CC2)[C@H](C(C)C)C[C@H]1Cc1nnc(C)o1`: the cytotoxicity at 10 µM came to 8.24%.
With `CCc1nc(CN(C)CC(=O)N(C)C2CC2)cs1`, the cytotoxicity at 10 µM was -3.54%.
Regarding `CNC(=O)C1CN(C(=O)c2cccs2)CCN(S(C)(=O)=O)C1` (stereo not given), the cytotoxicity at 10 µM turned out to be 2.41%.
Then `CN1CC(=O)N(c2ccccc2)CC12CCN(S(C)(=O)=O)C2` (stereo not given), with -75.7%; and `COc1cccc(CN2CCCCCC2c2cccc(C)c2)c1O` (stereo not given), with 7.6%.
As to `CN(CCn1ccc2ccccc21)C(=O)Cc1n[nH]c(=O)[nH]1`, the cytotoxicity at 10 µM was -16.4%.
On to `Cc1cnc(C(=O)N2C[C@@H]3CN(CC4CCCC4)CCO[C@@H]3C2)cn1`, for which the cytotoxicity at 10 µM is -2.76%.
Consider `COCCN1C(=O)CC(N2CCN(c3ccc(F)cc3)CC2)C1=O` (stereo not given), for which the cytotoxicity at 10 µM was -9.26%.
Then `Cc1nc(CC(=O)N2CCOC(c3nc(C(C)(C)C)n[nH]3)C2)cs1` (stereo not given), with 4.06%; and `CSc1ccc(NC(=O)NCC(O)C2CC2)cc1F` (stereo not given), with 6.32%.
For `CC(C)(C)n1ncc2c(=O)n(CC(=O)NCc3ccco3)cnc21`, the cytotoxicity at 10 µM was -1.6%.
`Cn1ccnc(Nc2ccc3c(c2)CCN3C(=O)c2ccoc2)c1=O`: the cytotoxicity at 10 µM was -65.2%.
Then `COCCNC(=O)[C@@H]1CCO[C@@H]2CCN(Cc3cnn(C)c3)C[C@@H]21`, with 0.341%; and `CC(NC(=O)C1CCCC1)c1nncn1C(C)C` (stereo not given), with 6.89%; and `CCCC(=O)N(C)CC(=O)Nc1ccc(Br)cn1`, with -15.5%.
Then `COc1cc(CNCc2c(C)nn(C)c2N(C)C)ccn1`, with -9.48%; and `COc1ccc2nnc(CCCC(=O)NCCc3ccccn3)n2n1`, with -9.49%.
On to `O=C(COc1ccccc1)N1CCC[C@]2(C[C@@H](OCC3CC3)CO2)C1`, for which the cytotoxicity at 10 µM is -1.69%.
Then `CS(=O)(=O)N1CCc2sc(C(=O)NCc3ccccc3)cc21`, with 0.997%.
Then `Cc1cc(C)c(C(=O)N2CCCC(O)(CN3CCCC3)C2)cc1C` (stereo not given), with 8.4%; and `CCCc1nc(C)c(CN2CC3(CCOC3)CCC2=O)s1` (stereo not given), with -10.5%; and `OCc1ccc(Cl)c(NCc2cccnc2)c1`, with 3.12%.
In the case of `CO[C@@H]1CN(c2ccccc2)S(=O)(=O)[C@@]12CCN(CC1CC1)C2` it was 1.84%; in that of `O=C(COC1CCCCC1)Nc1ccn(Cc2ccccn2)n1`, 0.38%.
With `CCn1cc(S(=O)(=O)Nc2nc3c(s2)CC(C)CC3)cn1` (stereo not given), the cytotoxicity at 10 µM was found to be 9.88%.
In the case of `CCN(C)C(=O)c1ccc(N(C)Cc2cc(-c3cccnc3)no2)nc1` it was -7.21%; in that of `CCC(=O)N1CCC2(CC1)CN(C(C)=O)c1ccc(C)cc12`, 8.82%.
Then `Cc1ccc(F)cc1C(=O)OCC1CCCN1C(N)=O` (stereo not given), with 5.01%; and `COc1nn(C)cc1C(=O)NCC(=O)NCc1ccccn1`, with -3.56%.
With `COc1ccccc1C(=O)N1CCNCC1C(N)=O` (stereo not given), the cytotoxicity at 10 µM turned out to be 1.96%.
As for `CC1(C(=O)Nc2ccc(F)c(-n3cccc3)c2)CCOCC1`, the cytotoxicity at 10 µM is -0.0972%.
Take `O=C([C@H]1CC[C@@H]2[C@@H](CCN2C2CCOCC2)O1)N1CCOCC1`: the cytotoxicity at 10 µM was -0.824%.
In the case of `Cc1cc(C)nc(N2CCC(CNC(=O)c3ccccn3)CC2)n1` it was -18.9%; in that of `O=S(=O)(CCCN1CCCCC1Cn1cncn1)c1ccccc1` (stereo not given), -7.42%.
Regarding `CCOC(C)c1nc(CN2CCN(CC(F)F)CC2)cs1` (stereo not given), the cytotoxicity at 10 µM is -8.94%.
Then `COCCN(Cc1ccoc1)S(=O)(=O)c1ccc(F)c(Cl)c1`, with -7.93%; and `O=C(O)c1ccccc1-c1ccc(CN2CC(c3ccncn3)C2)o1`, with 4.54%.
As to `C=C(C)CN1CCC(n2cc(C3CCCC3)nn2)CC1`, the cytotoxicity at 10 µM was 4.98%.
Then `c1cnn(Cc2cnc3n2CCN(CC2CCCCC2)C3)c1`, with -78.8%; and `CCn1nc2c(cc1=O)CN(CC(=O)N(C)c1nccs1)CC2`, with -4.58%.
Regarding `O=C(NCCc1ccn(-c2ccc(F)cc2)n1)C1CCCO1` (stereo not given), the cytotoxicity at 10 µM was -0.198%.
As for `N#Cc1cccnc1NCCNC(=O)N1CCCSCC1`, the cytotoxicity at 10 µM is -10.8%.
As for `COc1cccc(CC(=O)N2CC[C@@H]3NC(=O)CC[C@@H]32)c1`, the cytotoxicity at 10 µM is -4.04%.
In the case of `Cc1cccc(-n2cc(CN3CCN(C)[C@@H]4CS(=O)(=O)C[C@@H]43)cn2)c1` it was 2.25%; in that of `CCCc1n[nH]c(C2CN(C(=O)CCCn3cccn3)CCO2)n1` (stereo not given), -7.87%; in that of `Cc1ccc(CCN[C@@H]2c3ccccc3C3(CCNCC3)[C@H]2O)s1`, -2.72%.
Then `CC(C)c1n[nH]c(C2CN(CCCS(C)(=O)=O)CCO2)n1` (stereo not given), with -11.9%; and `CC(Oc1ccc(F)cc1)C(=O)N(CC(N)=O)C1CCCC1` (stereo not given), with 0.217%.
As to `CN(CC(O)C1CC1)C(=O)Nc1ccc(F)c(-n2cccc2)c1` (stereo not given), the cytotoxicity at 10 µM stood at 2.2%.
In the case of `CC(C)n1c(C(=O)N2CCCC2)nc2c1CCN(c1ncccn1)C2` it was -6.72%.
Regarding `CNc1ncccc1CN1CCCCC1c1cc(C)n2ccnc2n1` (stereo not given), the cytotoxicity at 10 µM was -2.17%.
In the case of `CNC(=O)CN1CC[C@H]2CN(C(=O)c3ccc(C)nc3)C[C@H]2C1` it was 1.61%; in that of `Cn1cc(C(=O)N2CCCCC2CCc2ccc(O)cc2)cn1` (stereo not given), -2.3%; in that of `Cc1ncsc1C(=O)NCc1cccs1`, -1.89%.
In the case of `COCCC1(CNC(=O)Nc2ccc(-n3cccn3)cc2)CCC1` it was -2.75%; in that of `CCc1nc(CN2CCCN(C(=O)CC(C)OC)CC2)cs1` (stereo not given), -24.7%.
Then `CN(Cc1nnc(C2CC2)o1)CC1CCCN1c1cccnn1` (stereo not given), with -6.54%; and `COc1ccc(CC(=O)N2CCCC2Cn2cc(C)cn2)c(OC)c1` (stereo not given), with -18%; and `Cn1cnc(S(=O)(=O)N2CCOCC2)c1Cl`, with 5.9%.
As for `Cc1cccc(-c2nc(C)nn2CN2CCC3(CC2)OCCO3)c1`, the cytotoxicity at 10 µM is -13.8%.
Then `O=C(NCc1ccccn1)C1CN(c2nc3ccccc3s2)CCN1` (stereo not given), with -42.8%; and `CCCNC(=O)Cn1cc(OC)c(=O)cc1CSc1nc(C)cc(C)n1`, with 4.46%; and `COc1c(C2CCCN2C(=O)c2ccnn2C)c(C)nn1C` (stereo not given), with 2.55%.
Regarding `O=C1NC2(CCN(Cc3cccs3)CC2)CC1c1ccncc1` (stereo not given), the cytotoxicity at 10 µM is 1.2%.
Then `Cc1cccc2nc(CSCC(=O)Nc3nnc(C(C)C)s3)cc(=O)n12`, with -3.95%; and `O=C(Cc1csc(-c2ccco2)n1)N1CCN(c2ccccc2O)CC1`, with -10.7%; and `COCc1csc(NC(=O)NCc2ncccc2C)n1`, with -2.6%.
Take `CC(C)C(=O)N1CCN(C(=O)CCc2nnc(-c3ccccc3)o2)CC1`: the cytotoxicity at 10 µM is -4.66%.
With `CCn1ccnc1CN1CCCN(C(=O)c2ccc(C#N)cc2)CC1`, the cytotoxicity at 10 µM is -6.96%.
In the case of `Cc1ccc(C)c(C(C)NC(=O)N2CCC(n3cncn3)CC2)c1` (stereo not given) it was -8.78%.
Then `COCc1cc(C[C@@H]2CC[C@H](O)[C@@H](CN(CC(C)C)CC(C)C)O2)no1`, with 0.169%; and `O=C(CCCc1ccccn1)NCC(O)c1c(F)cccc1F` (stereo not given), with -7.85%; and `Cc1cnc(N2C[C@@H]3[C@@H](C2)OCC(=O)N3CC(C)C)nc1`, with -0.173%.
Then `CCc1nnc2n1CCN(CC(=O)N1CCc3ccccc3C1)C2`, with -7.83%; and `O=C(NCCCNc1cccnc1)c1ccc2nccn2c1`, with -42.4%; and `COCCC(=O)N1CCCC([C@@H]2C[C@H](C(F)F)n3ncnc3N2)C1` (stereo not given in full), with -1.28%.
As to `CNc1cccc(C2CN(C(=O)c3c[nH]cn3)CCO2)n1` (stereo not given), the cytotoxicity at 10 µM came to 6%.
As for `CCc1cc(CNC(=O)NCC(c2ccco2)N2CCCC2)[nH]n1` (stereo not given), the cytotoxicity at 10 µM came to 0.238%.
Then `COC(=O)c1cccc(C(=O)N2CCN(c3cc(Cl)ccc3C)CC2)n1`, with 81.2%.
